{"source": "ChEMBL document CHEMBL2311431", "about": "“Synthesis and biological evaluation of some 5-arylidene-2-(1,3-thiazol-2-ylimino)-1,3-thiazolidin-4-ones as dual anti-inflammatory/antimicrobial agents” (Bioorg Med Chem, 2013)", "key": {"[1]": {"system": "Escherichia coli", "experiment": "Antibacterial activity against Escherichia coli ATCC 35210 after 24 hr by microdilution test", "format": "functional", "settings": "ATCC 35210, 24 h", "summary_of_the_method": "(§1)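 Broth microdilution in LB medium, about 1.0×10^4 cfu per well; compounds from 1 mg/ml stocks in 5% DMSO. Incubated 24 h. MIC is the lowest concentration with no visible growth under a binocular microscope. Run in duplicate, repeated three times.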"}, "[2]": {"system": "Aspergillus fumigatus", "experiment": "Fungicidal activity against Aspergillus fumigatus after 72 hrs by serial subcultivation method", "format": "functional"}, "[3]": {"system": "Talaromyces funiculosus", "experiment": "Fungicidal activity against Penicillium funiculosum ATCC 36839 after 72 hrs by serial subcultivation method", "format": "functional", "settings": "ATCC 36839, 72 h"}, "[4]": {"system": "Staphylococcus aureus", "experiment": "Antibacterial activity against Staphylococcus aureus ATCC 6538 after 24 hr by microdilution test", "format": "functional", "settings": "ATCC 6538, 24 h", "summary_of_the_method": "as §1"}, "[5]": {"system": "Pseudomonas aeruginosa", "experiment": "Antibacterial activity against Pseudomonas aeruginosa ATCC 27853 after 24 hr by microdilution test", "format": "functional", "settings": "ATCC 27853, 24 h", "summary_of_the_method": "as §1"}, "[6]": {"system": "Mus musculus", "experiment": "Acute toxicity in AKR mouse up to 0.5 mmol/kg, ip", "format": "organism-based", "settings": "in vivo"}, "[7]": {"system": "Aspergillus niger", "experiment": "Fungicidal activity against Aspergillus niger ATCC 6275 after 72 hrs by serial subcultivation method", "format": "functional", "settings": "ATCC 6275, 72 h"}, "[8]": {"system": "Trichoderma viride", "experiment": "Fungicidal activity against Trichoderma viride IAM 5061 after 72 hrs by serial subcultivation method", "format": "functional", "settings": "IAM 5061, 72 h"}, "[9]": {"experiment": "Inhibition of soybean lipoxygenase assessed as inhibition of sodium linolate conversion to 13-hydroperoxylinoleic acid after 4 mins by spectrophotometry", "design": "species or system Glycine max", "settings": "read-out: IC50"}, "[10]": {"system": "Micrococcus flavus", "experiment": "Bactericidal activity against Micrococcus flavus ATCC 10240 after 72 hrs by serial subcultivation method", "format": "functional", "settings": "ATCC 10240, 72 h"}, "[11]": {"system": "Micrococcus flavus", "experiment": "Antibacterial activity against Micrococcus flavus ATCC 10240 after 24 hr by microdilution test", "format": "functional", "settings": "ATCC 10240, 24 h", "summary_of_the_method": "as §1"}, "[12]": {"system": "Talaromyces funiculosus", "experiment": "Antifungal activity against Penicillium funiculosum ATCC 36839 after 72 hrs by serial dilution technique", "format": "functional", "settings": "ATCC 36839, 72 h", "summary_of_the_method": "(§2)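 Serial dilution in malt broth; compounds from 1 mg/ml stocks in 5% DMSO; 72 h at 28 °C. MIC is the lowest concentration with no visible growth under a binocular microscope. Run in duplicate, repeated three times.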"}, "[13]": {"system": "Mus musculus", "experiment": "Antiinflammatory activity in AKR mouse assessed as inhibition of carrageenan-induced paw edema at 0.01 mmol/kg, ip measured after 3.5 hrs of carrageenan-challenge", "format": "functional", "summary_of_the_method": "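AKR mice of both sexes (pregnant females excluded), 6-10 per group, fasted during the experiment. Edema induced by intradermal 0.05 mL of 2% carrageenin into the right hind paw. Compound given at 0.01 mmol/kg ip, suspended in water with Tween-80, at the same time as carrageenin.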"}, "[14]": {"system": "Escherichia coli", "experiment": "Bactericidal activity against Escherichia coli ATCC 35210 after 72 hrs by serial subcultivation method", "format": "functional", "settings": "ATCC 35210, 72 h"}, "[15]": {"system": "Staphylococcus aureus", "experiment": "Bactericidal activity against Staphylococcus aureus ATCC 6538 after 72 hrs by serial subcultivation method", "format": "functional", "settings": "ATCC 6538, 72 h"}, "[16]": {"system": "Aspergillus flavus", "experiment": "Antifungal activity against Aspergillus flavus ATCC 9643 after 72 hrs by serial dilution technique", "format": "functional", "settings": "ATCC 9643, 72 h", "summary_of_the_method": "as §2"}, "[17]": {"system": "Aspergillus niger", "experiment": "Antifungal activity against Aspergillus niger ATCC 6275 after 72 hrs by serial dilution technique", "format": "functional", "settings": "ATCC 6275, 72 h", "summary_of_the_method": "as §2"}, "[18]": {"system": "Trichoderma viride", "experiment": "Antifungal activity against Trichoderma viride IAM 5061 after 72 hrs by serial dilution technique", "format": "functional", "settings": "IAM 5061, 72 h", "summary_of_the_method": "as §2"}, "[19]": {"system": "Aspergillus flavus", "experiment": "Fungicidal activity against Aspergillus flavus ATCC 9643 after 72 hrs by serial subcultivation method", "format": "functional", "settings": "ATCC 9643, 72 h"}, "[20]": {"system": "Listeria monocytogenes", "experiment": "Bactericidal activity against Listeria monocytogenes NCTC 7973 after 72 hrs by serial subcultivation method", "format": "functional", "settings": "NCTC 7973, 72 h"}, "[21]": {"system": "Pseudomonas aeruginosa", "experiment": "Bactericidal activity against Pseudomonas aeruginosa ATCC 27853 after 72 hrs by serial subcultivation method", "format": "functional", "settings": "ATCC 27853, 72 h"}, "[22]": {"system": "Penicillium ochrochloron", "experiment": "Fungicidal activity against Penicillium ochrochloron ATCC 9112 after 72 hrs by serial subcultivation method", "format": "functional", "settings": "ATCC 9112, 72 h"}, "[23]": {"system": "Bacillus cereus", "experiment": "Bactericidal activity against Bacillus cereus clinical isolate after 72 hrs by serial subcultivation method", "format": "functional"}, "[24]": {"system": "Penicillium ochrochloron", "experiment": "Antifungal activity against Penicillium ochrochloron ATCC 9112 after 72 hrs by serial dilution technique", "format": "functional", "settings": "ATCC 9112, 72 h", "summary_of_the_method": "as §2"}, "[25]": {"system": "Bacillus cereus", "experiment": "Antibacterial activity against Bacillus cereus clinical isolate after 24 hr by microdilution test", "format": "functional", "summary_of_the_method": "as §1"}, "[26]": {"system": "Aspergillus fumigatus", "experiment": "Antifungal activity against Aspergillus fumigatus after 72 hrs by serial dilution technique", "format": "functional", "summary_of_the_method": "as §2"}, "[27]": {"biological_target": "T1, Prostaglandin G/H synthase 1 (Ovis aries) (UniProt P05979)", "T1 sequence (whole entry)": "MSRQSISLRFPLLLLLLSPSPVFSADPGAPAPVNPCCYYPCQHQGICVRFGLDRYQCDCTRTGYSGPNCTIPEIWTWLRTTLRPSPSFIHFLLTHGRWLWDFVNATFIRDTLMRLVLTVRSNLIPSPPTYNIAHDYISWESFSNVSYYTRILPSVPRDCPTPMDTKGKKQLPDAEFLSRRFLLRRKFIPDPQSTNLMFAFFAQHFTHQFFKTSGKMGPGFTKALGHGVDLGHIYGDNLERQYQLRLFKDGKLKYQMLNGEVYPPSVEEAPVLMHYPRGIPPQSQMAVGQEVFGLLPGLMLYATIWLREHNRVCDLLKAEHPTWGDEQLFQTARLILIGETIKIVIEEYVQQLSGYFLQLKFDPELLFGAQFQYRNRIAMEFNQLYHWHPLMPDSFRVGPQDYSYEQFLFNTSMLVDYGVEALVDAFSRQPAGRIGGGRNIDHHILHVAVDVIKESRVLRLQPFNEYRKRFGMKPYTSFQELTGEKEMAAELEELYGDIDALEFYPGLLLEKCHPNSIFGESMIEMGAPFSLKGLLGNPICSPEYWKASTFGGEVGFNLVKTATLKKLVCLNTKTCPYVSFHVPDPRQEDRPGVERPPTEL", "experiment": "Inhibition of ovine COX1 assessed as inhibition of PGF2a production by enzyme immunoassay", "design": "concentration or dose not given beside the values", "settings": "concentration not given here", "summary_of_the_method": "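Ovine COX-1 from a commercial screening kit, tested with 0.1 µM arachidonic acid, which is below the saturating level. COX-derived PGH2 is reduced by SnCl2 to PGF2a, quantified by enzyme immunoassay with a broad prostaglandin antibody. At least triplicate.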"}, "[28]": {"system": "Listeria monocytogenes", "experiment": "Antibacterial activity against Listeria monocytogenes NCTC 7973 after 24 hr by microdilution test", "format": "functional", "settings": "NCTC 7973, 24 h", "summary_of_the_method": "as §1"}}}
{"smiles": "CN(C)c1ccc(/C=C2\\S/C(=N/c3nccs3)NC2=O)cc1", "values": [{"measurement": "MIC", "setting": "[1]", "result": 7.6, "unit": "µM"}, {"measurement": "MFC", "setting": "[2]", "result": 15.2, "unit": "µM"}, {"measurement": "MFC", "setting": "[3]", "result": 15.2, "unit": "µM"}, {"measurement": "MIC", "setting": "[4]", "result": 30.3, "unit": "µM"}, {"measurement": "MIC", "setting": "[5]", "result": 30.3, "unit": "µM"}, {"measurement": "Activity", "setting": "[6]", "result": "Non-toxic"}, {"measurement": "MFC", "setting": "[7]", "result": 15.2, "unit": "µM"}, {"measurement": "MFC", "setting": "[8]", "result": 15.2, "unit": "µM"}, {"measurement": "IC50", "setting": "[9]", "result": 95, "unit": "µM"}, {"measurement": "MBC", "setting": "[10]", "result": 15.2, "unit": "µM"}, {"measurement": "MIC", "setting": "[11]", "result": 7.6, "unit": "µM"}, {"measurement": "MIC", "setting": "[12]", "result": 7.6, "unit": "µM"}, {"measurement": "inhibition in vivo at 10 µmol/kg", "setting": "[13]", "result": 67.3, "unit": "%"}, {"measurement": "MBC", "setting": "[14]", "result": 15.2, "unit": "µM"}, {"measurement": "MBC", "setting": "[15]", "result": 60.6, "unit": "µM"}, {"measurement": "MIC", "setting": "[16]", "result": 15.2, "unit": "µM"}, {"measurement": "MIC", "setting": "[17]", "result": 15.2, "unit": "µM"}, {"measurement": "MIC", "setting": "[18]", "result": 7.6, "unit": "µM"}, {"measurement": "MFC", "setting": "[19]", "result": 15.2, "unit": "µM"}, {"measurement": "MBC", "setting": "[20]", "result": 60.6, "unit": "µM"}, {"measurement": "MBC", "setting": "[21]", "result": 60.6, "unit": "µM"}, {"measurement": "MFC", "setting": "[22]", "result": 15.2, "unit": "µM"}, {"measurement": "MBC", "setting": "[23]", "result": 15.2, "unit": "µM"}, {"measurement": "MIC", "setting": "[24]", "result": 7.6, "unit": "µM"}, {"measurement": "MIC", "setting": "[25]", "result": 7.6, "unit": "µM"}, {"measurement": "MIC", "setting": "[26]", "result": 15.2, "unit": "µM"}, {"measurement": "inhibition", "setting": "[27]", "result": 50, "unit": "%"}, {"measurement": "MIC", "setting": "[28]", "result": 30.3, "unit": "µM"}]}
{"smiles": "Cc1csc(/N=C2\\NC(=O)/C(=C/c3ccc(Cl)cc3)S2)n1", "values": [{"measurement": "MIC", "setting": "[1]", "result": 120, "unit": "µM"}, {"measurement": "MFC", "setting": "[2]", "result": 15.2, "unit": "µM"}, {"measurement": "MFC", "setting": "[3]", "result": 15.2, "unit": "µM"}, {"measurement": "MIC", "setting": "[4]", "result": 120, "unit": "µM"}, {"measurement": "MIC", "setting": "[5]", "result": 30, "unit": "µM"}, {"measurement": "Activity", "setting": "[6]", "result": "Non-toxic"}, {"measurement": "MFC", "setting": "[7]", "result": 15.2, "unit": "µM"}, {"measurement": "MFC", "setting": "[8]", "result": 15.2, "unit": "µM"}, {"measurement": "IC50", "setting": "[9]", "result": 76, "unit": "µM"}, {"measurement": "MBC", "setting": "[10]", "result": 60, "unit": "µM"}, {"measurement": "MIC", "setting": "[11]", "result": 30, "unit": "µM"}, {"measurement": "MIC", "setting": "[12]", "result": 7.6, "unit": "µM"}, {"measurement": "inhibition in vivo at 10 µmol/kg", "setting": "[13]", "result": 42, "unit": "%"}, {"measurement": "MBC", "setting": "[14]", "result": 240, "unit": "µM"}, {"measurement": "MBC", "setting": "[15]", "result": 240, "unit": "µM"}, {"measurement": "MIC", "setting": "[16]", "result": 15.2, "unit": "µM"}, {"measurement": "MIC", "setting": "[17]", "result": 15.2, "unit": "µM"}, {"measurement": "MIC", "setting": "[18]", "result": 7.6, "unit": "µM"}, {"measurement": "MFC", "setting": "[19]", "result": 15.2, "unit": "µM"}, {"measurement": "MBC", "setting": "[20]", "result": 60, "unit": "µM"}, {"measurement": "MBC", "setting": "[21]", "result": 120, "unit": "µM"}, {"measurement": "MFC", "setting": "[22]", "result": 15.2, "unit": "µM"}, {"measurement": "MBC", "setting": "[23]", "result": 30, "unit": "µM"}, {"measurement": "MIC", "setting": "[24]", "result": 7.6, "unit": "µM"}, {"measurement": "MIC", "setting": "[25]", "result": 30, "unit": "µM"}, {"measurement": "MIC", "setting": "[26]", "result": 15.2, "unit": "µM"}, {"measurement": "inhibition", "setting": "[27]", "result": 74, "unit": "%"}, {"measurement": "MIC", "setting": "[28]", "result": 30, "unit": "µM"}]}
